Source: ChEMBL document CHEMBL2417469, “Synthesis of novel analogs of 2-pyrazoline obtained from [(7-chloroquinolin-4-yl)amino]chalcones and hydrazine as potential antitumor and antimalarial agents” (Eur J Med Chem, 2013)

Key:
Assay type in all cases: functional
NCI-H522 = experiment: Cytotoxicity against human NCI-H522 cells after 48 hrs by SRB assay; settings: NCI-H522, 48 h; for CC50: read-out: LC50 (the source's name)
In short: (§1)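 NCI 60-cell-line screen. Cells preincubated 24 h at 37 °C, 5% CO2; time-zero plates TCA-fixed. Compounds dissolved in DMSO and tested at five concentrations (100, 10, 1.0, 0.1, 0.01 µM) for 48 h continuous exposure. Adherent cells fixed with cold TCA (10% final), then SRB stained; absorbance at 515 nm. GI50, TGI and LC50 calculated from growth relative to time-zero and untreated controls.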

NCI/ADR-RES = experiment: Cytotoxicity against human NCI/ADR-RES cells after 48 hrs by SRB assay; settings: for CC50: read-out: LC50 (the source's name); in short: as §1
SN12C = experiment: Cytotoxicity against human SN12C cells after 48 hrs by SRB assay; in short: as §1
OVCAR-5 = experiment: Cytotoxicity against human OVCAR5 cells after 48 hrs by SRB assay; settings: OVCAR-5, 48 h; in short: as §1
HL-60(TB) = experiment: Cytotoxicity against human HL-60(TB) cells after 48 hrs by SRB assay; settings: HL-60, 48 h; in short: as §1
SK-MEL-5 = experiment: Cytotoxicity against human SK-MEL-5 cells after 48 hrs by SRB assay; settings: SK-MEL-5, 48 h; in short: as §1
SW-620 = experiment: Cytotoxicity against human SW620 cells after 48 hrs by SRB assay; settings: SW-620, 48 h
In short: (§2)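 NCI 60-cell screen. Cells grew 24 h (37 °C, 5% CO2) before compound was added. Compounds were in DMSO and diluted in medium with gentamicin, then tested at five levels (100, 10, 1.0, 0.1, 0.01 µM) with 48 h continuous exposure. Adherent cells were fixed with TCA (10% final) and stained with 0.4% SRB, absorbance read at 515 nm. A time-zero plate was included. LC50 is the concentration giving 50% loss of protein relative to time zero.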

MOLT-4 = experiment: Cytotoxicity against human MOLT4 cells after 48 hrs by SRB assay; settings: MOLT-4, 48 h; in short: as §1
SF-295 = experiment: Cytotoxicity against human SF295 cells after 48 hrs by SRB assay; settings: SF-295, 48 h; in short: as §1
[1] = Cytotoxicity against human EKVX cells after 48 hrs by SRB assay; in short: as §1
OVCAR-3 = experiment: Cytotoxicity against human OVCAR3 cells after 48 hrs by SRB assay; settings: OVCAR-3, 48 h; in short: as §1
ACHN = experiment: Cytotoxicity against human ACHN cells after 48 hrs by SRB assay; settings: for CC50: read-out: LC50 (the source's name); in short: as §1
Plasmodium falciparum = experiment: Antimalarial activity against Plasmodium falciparum NF54 infected in human serum at 20 ug/ml after 48 hrs by fluorometric method
In short: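 Asynchronous P. falciparum NF54 at 1.5–2% parasitemia, 5% hematocrit in RPMI with 10% human serum, exposed 48 h at 37 °C under 90% N2/5% CO2/5% O2 at the stated concentration; parasite DNA stained with ethidium bromide after proteinase K lysis; viability % = (Flu treated − medium)/(Flu untreated − medium) ×100; triplicate.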

T47D = experiment: Cytotoxicity against human T47D cells after 48 hrs by SRB assay; in short: as §2
SNB-75 = experiment: Cytotoxicity against human SNB75 cells after 48 hrs by SRB assay; settings: SNB-75, 48 h; in short: as §2
NCI-H322M = experiment: Cytotoxicity against human NCI-H322M cells after 48 hrs by SRB assay; in short: as §1
UACC-257 = experiment: Cytotoxicity against human UACC257 cells after 48 hrs by SRB assay; settings: UACC-257, 48 h; in short: as §2
NCI-H23 = experiment: Cytotoxicity against human NCI-H23 cells after 48 hrs by SRB assay; settings: NCI-H23, 48 h; for CC50: read-out: LC50 (the source's name); in short: as §1
HOP-62 = experiment: Cytotoxicity against human HOP62 cells after 48 hrs by SRB assay; settings: HOP-62, 48 h; in short: as §1
BT-549 = experiment: Cytotoxicity against human BT549 cells after 48 hrs by SRB assay; settings: BT-549, 48 h; in short: as §1
COLO 205 = experiment: Cytotoxicity against human COLO205 cells after 48 hrs by SRB assay; settings: COLO 205, 48 h; in short: as §1
NCI-H460 = experiment: Cytotoxicity against human NCI-H460 cells after 48 hrs by SRB assay; settings: NCI-H460, 48 h; in short: as §1
RPMI-8226 = experiment: Cytotoxicity against human RPMI8226 cells after 48 hrs by SRB assay; settings: RPMI-8226, 48 h; in short: as §1
K562 = experiment: Cytotoxicity against human K562 cells after 48 hrs by SRB assay; settings: K562, 48 h; in short: as §1

SMILES: O=CN1N=C(c2ccc(Nc3ccnc4cc(Cl)ccc34)cc2)CC1c1ccc(Cl)cc1 (centres undefined)
- GI50 (NCI-H522): 390 nM
- CC50 (NCI-H522): > 100000 nM
- GI50 (NCI/ADR-RES): 360 nM
- CC50 (NCI/ADR-RES): > 100000 nM
- GI50 (SN12C): 980 nM
- LC50 (50% net cell kill relative to time zero) (SN12C): > 100000 nM
- GI50 (OVCAR-5): 6460 nM
- LC50 (OVCAR-5): > 100000 nM
- GI50 (HL-60(TB)): 380 nM
- CC50 (HL-60(TB); read-out: LC50 (the source's name)): > 100000 nM
- GI50 (SK-MEL-5): 810 nM
- LC50 (concentration killing 50% of cells present at time zero) (SK-MEL-5): > 100000 nM
- GI50 (SW-620): 480 nM
- LC50 (SW-620): > 100000 nM
- GI50 (MOLT-4): 530 nM
- LC50 (MOLT-4): > 100000 nM
- GI50 (SF-295): 270 nM
- LC50 (SF-295): > 100000 nM
- LC50 [1]: > 100000 nM
- GI50 (OVCAR-3): 350 nM
- LC50 (OVCAR-3): > 100000 nM
- GI50 (ACHN): 1000 nM
- CC50 (ACHN): > 100000 nM
- inhibition at 20 µg/mL (Plasmodium falciparum): 1.1%
- GI50 (T47D): 1560 nM
- LC50 (concentration giving 50% cell kill relative to time zero) (T47D): > 100000 nM
- GI50 (SNB-75): 420 nM
- LC50 (50% net cell kill) (SNB-75): > 100000 nM
- GI50 (NCI-H322M): > 100000 nM
- LC50 (50% lethal concentration) (NCI-H322M): > 100000 nM
- GI50 (UACC-257): > 100000 nM
- LC50 (UACC-257): > 100000 nM
- GI50 (NCI-H23): 2770 nM
- CC50 (NCI-H23): > 100000 nM
- GI50 (HOP-62): 860 nM
- LC50 (50% lethal concentration) (HOP-62): > 100000 nM
- GI50 (BT-549): 4770 nM
- LC50 (50% net cell kill vs time zero) (BT-549): > 100000 nM
- GI50 (COLO 205): 2400 nM
- LC50 (COLO 205): > 100000 nM
- GI50 (NCI-H460): 590 nM
- LC50 (NCI-H460): > 100000 nM

SMILES: COc1cccc2c1C(=O)c1c(O)c3c(c(O)c1C2=O)C[C@@](O)(C(=O)CO)C[C@@H]3O[C@H]1C[C@H](N)[C@H](O)[C@H](C)O1 [DOXORUBICIN]
- GI50 (NCI-H522): 30 nM
- CC50 (NCI-H522): 2800 nM
- GI50 (NCI/ADR-RES): 7160 nM
- CC50 (NCI/ADR-RES): 100000 nM
- GI50 (SN12C): 70 nM
- GI50 (OVCAR-5): 410 nM
- GI50 (HL-60(TB)): 120 nM
- GI50 (SK-MEL-5): 80 nM
- GI50 (SW-620): 90 nM
- GI50 (MOLT-4): 30 nM
- GI50 (SF-295): 100 nM
- GI50 [1]: 410 nM
- GI50 (OVCAR-3): 390 nM
- GI50 (ACHN): 80 nM
- CC50 (ACHN): 100000 nM
- GI50 (T47D): 60 nM
- GI50 (SNB-75): 70 nM
- GI50 (NCI-H322M): 540 nM
- GI50 (RPMI-8226): 80 nM
- GI50 (UACC-257): 140 nM
- GI50 (K562): 190 nM
- GI50 (NCI-H23): 150 nM
- CC50 (NCI-H23): 13200 nM
- GI50 (HOP-62): 70 nM
- GI50 (BT-549): 230 nM
- GI50 (COLO 205): 180 nM
- GI50 (NCI-H460): 20 nM
